In the M2OR odorant receptor database:

Assays:
Settings in all cases: stereoisomer not certain
[1] = test system: T1, O5AN1
T1 sequence (whole entry): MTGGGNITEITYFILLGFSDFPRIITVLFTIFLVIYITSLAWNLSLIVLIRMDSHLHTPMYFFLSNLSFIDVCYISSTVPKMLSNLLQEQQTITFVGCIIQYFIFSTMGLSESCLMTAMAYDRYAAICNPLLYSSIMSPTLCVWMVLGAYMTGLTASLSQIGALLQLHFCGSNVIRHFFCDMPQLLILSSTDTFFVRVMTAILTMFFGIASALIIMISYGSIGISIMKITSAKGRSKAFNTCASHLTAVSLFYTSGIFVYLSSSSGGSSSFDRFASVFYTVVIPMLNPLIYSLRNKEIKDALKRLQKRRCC
Method in brief: (§1)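 Each receptor–molecule pair is labelled responsive or non-responsive (inactive) according to whether the original authors judged the measured signal statistically different from baseline. The data were taken from the main text and supplementary material of published papers and checked for typos and inconsistencies. Assay methods differed by source, with transient luciferase assays in mammalian cell lines being common.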

[2] = molecular target: OR10A2 (Homo sapiens) (UniProt Q9H208)
Method in brief: as §1

[3] = molecular target: OR10A4 (Homo sapiens) (UniProt Q9H209)
Method in brief: as §1

[4] = molecular target: OR10A5 (Homo sapiens) (UniProt Q9H207)
Method in brief: as §1

[5] = molecular target: OR10A6 (Homo sapiens) (UniProt Q8NH74)
Method in brief: as §1

[6] = molecular target: OR10A7 (Homo sapiens) (UniProt Q8NGE5)
Method in brief: as §1

[7] = molecular target: OR10AC1 (Homo sapiens) (UniProt Q8NH08)
Method in brief: as §1

[8] = molecular target: OR10AD1 (Homo sapiens) (UniProt Q8NGE0)
Method in brief: as §1

[9] = molecular target: OR10AG1 (Homo sapiens) (UniProt Q8NH19)
Method in brief: as §1

[10] = molecular target: OR10C1 (Homo sapiens) (UniProt Q96KK4)
Method in brief: as §1

[11] = test system: O5AN1 L289F
Method in brief: as §1

[12] = test system: O5AP2 A105T
Method in brief: as §1

[13] = test system: O5AU1
Method in brief: as §1

[14] = test system: O5H14
Method in brief: as §1

[15] = test system: O5H15 V108I S148T T167S
Method in brief: as §1

[16] = test system: O6C65 T222A
Method in brief: as §1

[17] = test system: O6C70 L181P
Method in brief: as §1

[18] = test system: O7E24 S193F P242S
Method in brief: as §1

[19] = test system: O7E24
Method in brief: as §1

[20] = molecular target: OR10A3 (Homo sapiens) (UniProt P58181)
Method in brief: as §1

Measured: odorant receptor agonist call

OR10A2 (Homo sapiens), sequence (Q9H208 whole entry): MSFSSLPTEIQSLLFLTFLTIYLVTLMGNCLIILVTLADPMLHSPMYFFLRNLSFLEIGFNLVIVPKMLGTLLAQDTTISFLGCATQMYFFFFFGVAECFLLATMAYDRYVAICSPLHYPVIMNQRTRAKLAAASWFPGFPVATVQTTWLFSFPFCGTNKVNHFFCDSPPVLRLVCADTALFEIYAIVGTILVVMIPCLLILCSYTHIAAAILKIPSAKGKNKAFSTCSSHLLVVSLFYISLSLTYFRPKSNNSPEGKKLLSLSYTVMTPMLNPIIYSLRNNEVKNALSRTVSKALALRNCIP
OR10AG1 (Homo sapiens), sequence (Q8NH19 whole entry): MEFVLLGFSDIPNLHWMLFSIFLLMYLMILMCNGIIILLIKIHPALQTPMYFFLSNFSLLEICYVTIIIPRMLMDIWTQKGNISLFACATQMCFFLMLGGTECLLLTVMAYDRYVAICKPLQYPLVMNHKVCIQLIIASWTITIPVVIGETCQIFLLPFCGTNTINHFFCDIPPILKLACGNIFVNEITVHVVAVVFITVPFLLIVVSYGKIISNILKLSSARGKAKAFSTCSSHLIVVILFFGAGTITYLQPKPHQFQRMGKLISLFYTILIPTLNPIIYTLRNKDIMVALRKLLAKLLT
OR10A6 (Homo sapiens), sequence (Q8NH74 whole entry): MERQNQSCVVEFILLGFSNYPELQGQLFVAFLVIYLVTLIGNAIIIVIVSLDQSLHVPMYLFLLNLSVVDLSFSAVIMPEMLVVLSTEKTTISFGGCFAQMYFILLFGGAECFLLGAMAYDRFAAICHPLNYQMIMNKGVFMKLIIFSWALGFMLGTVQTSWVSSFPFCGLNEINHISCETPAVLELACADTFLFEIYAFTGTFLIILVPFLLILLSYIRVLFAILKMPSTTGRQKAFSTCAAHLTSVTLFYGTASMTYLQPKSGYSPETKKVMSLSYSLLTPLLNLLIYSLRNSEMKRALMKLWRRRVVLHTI
OR10A7 (Homo sapiens), sequence (Q8NGE5 whole entry): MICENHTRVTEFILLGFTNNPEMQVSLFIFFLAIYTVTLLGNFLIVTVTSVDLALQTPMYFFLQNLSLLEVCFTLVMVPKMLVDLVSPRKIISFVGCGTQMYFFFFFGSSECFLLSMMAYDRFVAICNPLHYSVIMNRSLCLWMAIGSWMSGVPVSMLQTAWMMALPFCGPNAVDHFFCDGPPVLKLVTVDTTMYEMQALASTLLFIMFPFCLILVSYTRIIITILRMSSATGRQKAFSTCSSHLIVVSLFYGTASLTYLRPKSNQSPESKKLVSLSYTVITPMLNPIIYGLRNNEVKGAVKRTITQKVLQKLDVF
OR10C1 (Homo sapiens), sequence (Q96KK4 whole entry): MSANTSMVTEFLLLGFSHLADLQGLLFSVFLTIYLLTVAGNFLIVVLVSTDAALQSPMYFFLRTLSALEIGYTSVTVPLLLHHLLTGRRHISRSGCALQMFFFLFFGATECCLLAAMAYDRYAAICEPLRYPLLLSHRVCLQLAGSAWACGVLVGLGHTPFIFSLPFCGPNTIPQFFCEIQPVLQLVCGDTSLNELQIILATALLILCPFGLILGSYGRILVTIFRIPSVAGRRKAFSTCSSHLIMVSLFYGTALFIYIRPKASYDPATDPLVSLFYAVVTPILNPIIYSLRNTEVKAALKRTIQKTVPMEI
OR10A5 (Homo sapiens), sequence (Q9H207 whole entry): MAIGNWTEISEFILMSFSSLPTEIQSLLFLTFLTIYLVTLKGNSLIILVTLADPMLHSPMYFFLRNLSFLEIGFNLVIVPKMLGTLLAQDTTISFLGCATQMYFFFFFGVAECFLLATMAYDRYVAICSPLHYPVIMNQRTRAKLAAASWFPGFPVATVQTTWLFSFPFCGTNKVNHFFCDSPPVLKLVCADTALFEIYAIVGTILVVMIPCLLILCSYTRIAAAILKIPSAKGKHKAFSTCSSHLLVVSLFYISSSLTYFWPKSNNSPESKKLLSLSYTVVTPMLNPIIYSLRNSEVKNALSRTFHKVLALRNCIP
OR10AD1 (Homo sapiens), sequence (Q8NGE0 whole entry): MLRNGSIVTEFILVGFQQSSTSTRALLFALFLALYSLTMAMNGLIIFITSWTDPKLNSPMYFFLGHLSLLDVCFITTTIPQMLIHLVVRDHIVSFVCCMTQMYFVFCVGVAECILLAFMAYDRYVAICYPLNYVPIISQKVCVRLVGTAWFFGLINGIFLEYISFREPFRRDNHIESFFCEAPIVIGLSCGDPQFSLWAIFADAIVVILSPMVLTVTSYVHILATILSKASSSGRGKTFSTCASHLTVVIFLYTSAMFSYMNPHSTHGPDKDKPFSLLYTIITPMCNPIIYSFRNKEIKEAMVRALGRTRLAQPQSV
OR10A4 (Homo sapiens), sequence (Q9H209 whole entry): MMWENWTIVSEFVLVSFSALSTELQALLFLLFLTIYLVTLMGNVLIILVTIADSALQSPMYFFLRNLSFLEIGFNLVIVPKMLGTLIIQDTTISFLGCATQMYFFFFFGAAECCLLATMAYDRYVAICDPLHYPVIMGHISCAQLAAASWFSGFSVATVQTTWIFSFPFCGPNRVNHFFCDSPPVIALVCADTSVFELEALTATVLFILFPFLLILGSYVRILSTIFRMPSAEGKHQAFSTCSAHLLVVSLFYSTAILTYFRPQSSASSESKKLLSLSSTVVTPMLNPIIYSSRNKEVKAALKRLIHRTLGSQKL
O5AU1, sequence (as listed by the source): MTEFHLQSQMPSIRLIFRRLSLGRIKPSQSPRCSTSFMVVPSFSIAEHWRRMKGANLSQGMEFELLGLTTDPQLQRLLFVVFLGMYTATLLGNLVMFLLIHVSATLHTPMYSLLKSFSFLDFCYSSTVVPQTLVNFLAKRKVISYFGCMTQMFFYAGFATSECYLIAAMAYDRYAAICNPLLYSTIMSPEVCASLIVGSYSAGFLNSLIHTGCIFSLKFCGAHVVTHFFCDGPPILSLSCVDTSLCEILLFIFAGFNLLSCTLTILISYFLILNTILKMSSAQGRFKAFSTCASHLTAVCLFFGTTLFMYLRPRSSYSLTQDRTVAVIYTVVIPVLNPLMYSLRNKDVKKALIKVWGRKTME
O6C65 T222A, sequence (as listed by the source, stated change not applied): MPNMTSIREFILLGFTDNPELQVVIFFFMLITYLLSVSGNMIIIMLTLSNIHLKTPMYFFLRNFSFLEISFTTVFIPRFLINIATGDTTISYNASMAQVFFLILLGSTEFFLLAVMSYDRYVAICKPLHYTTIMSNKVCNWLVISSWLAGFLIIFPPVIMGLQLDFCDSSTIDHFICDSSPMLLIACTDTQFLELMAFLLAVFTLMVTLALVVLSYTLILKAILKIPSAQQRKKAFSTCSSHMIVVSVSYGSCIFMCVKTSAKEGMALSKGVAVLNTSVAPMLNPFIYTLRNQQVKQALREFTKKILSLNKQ
O7E24, sequence (as listed by the source): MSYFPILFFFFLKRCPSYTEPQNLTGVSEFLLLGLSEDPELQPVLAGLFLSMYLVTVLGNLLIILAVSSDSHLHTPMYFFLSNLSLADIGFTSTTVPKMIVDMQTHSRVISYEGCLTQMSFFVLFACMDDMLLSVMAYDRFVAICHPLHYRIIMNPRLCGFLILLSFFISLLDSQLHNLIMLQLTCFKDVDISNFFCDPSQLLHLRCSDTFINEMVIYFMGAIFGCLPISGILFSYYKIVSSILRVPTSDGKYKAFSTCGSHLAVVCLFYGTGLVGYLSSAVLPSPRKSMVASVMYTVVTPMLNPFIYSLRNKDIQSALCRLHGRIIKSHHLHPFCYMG
O5AN1 L289F, sequence (as listed by the source, stated change not applied): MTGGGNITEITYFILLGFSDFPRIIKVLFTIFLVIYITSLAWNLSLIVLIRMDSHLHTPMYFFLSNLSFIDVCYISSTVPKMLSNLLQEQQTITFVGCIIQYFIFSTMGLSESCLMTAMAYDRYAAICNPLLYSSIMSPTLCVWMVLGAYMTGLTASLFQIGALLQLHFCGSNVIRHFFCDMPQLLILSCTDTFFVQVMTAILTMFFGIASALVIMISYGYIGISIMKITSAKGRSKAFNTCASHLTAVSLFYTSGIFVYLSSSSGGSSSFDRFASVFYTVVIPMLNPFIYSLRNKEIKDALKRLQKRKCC
OR10AC1 (Homo sapiens), sequence (Q8NH08 whole entry): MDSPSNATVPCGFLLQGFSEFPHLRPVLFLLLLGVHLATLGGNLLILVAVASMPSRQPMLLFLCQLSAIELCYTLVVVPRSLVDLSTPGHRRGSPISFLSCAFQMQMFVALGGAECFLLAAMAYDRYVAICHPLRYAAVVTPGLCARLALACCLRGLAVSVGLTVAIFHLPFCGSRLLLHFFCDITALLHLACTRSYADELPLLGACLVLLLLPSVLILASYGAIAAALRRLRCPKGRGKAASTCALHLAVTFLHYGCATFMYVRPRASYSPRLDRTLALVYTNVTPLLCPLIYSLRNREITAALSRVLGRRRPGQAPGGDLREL
O5AP2 A105T, sequence (as listed by the source, stated change not applied): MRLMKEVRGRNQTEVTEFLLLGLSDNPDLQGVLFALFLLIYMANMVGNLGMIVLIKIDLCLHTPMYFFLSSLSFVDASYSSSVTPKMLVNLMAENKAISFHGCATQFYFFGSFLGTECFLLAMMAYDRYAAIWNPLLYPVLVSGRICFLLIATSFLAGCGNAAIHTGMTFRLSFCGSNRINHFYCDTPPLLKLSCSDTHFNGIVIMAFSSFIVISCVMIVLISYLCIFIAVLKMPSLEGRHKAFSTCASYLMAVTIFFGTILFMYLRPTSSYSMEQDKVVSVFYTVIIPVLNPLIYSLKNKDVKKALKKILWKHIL
O5H14, sequence (as listed by the source): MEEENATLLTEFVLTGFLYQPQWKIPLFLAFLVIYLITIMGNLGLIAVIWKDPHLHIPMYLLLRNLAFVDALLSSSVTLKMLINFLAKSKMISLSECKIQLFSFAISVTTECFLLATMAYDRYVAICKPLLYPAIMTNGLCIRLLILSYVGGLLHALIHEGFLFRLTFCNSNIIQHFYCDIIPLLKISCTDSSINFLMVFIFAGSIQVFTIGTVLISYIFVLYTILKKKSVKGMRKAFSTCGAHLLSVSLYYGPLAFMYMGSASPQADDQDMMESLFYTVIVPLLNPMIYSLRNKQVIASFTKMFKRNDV

Cc1c([N+](=O)[O-])c(C)c([N+](=O)[O-])c(C(C)(C)C)c1[N+](=O)[O-]
active: [1]
inactive: [2] | [3] | [4] | [5] | [6] | [7] | [8] | [9] | [10]

C=CCOC(=O)Cc1ccccc1
not listed: [1] | [7]
inactive: all other assays above

CC(=O)c1cc2c(cc1C)C(C)(C)C(C)CC2(C)C (stereo not given)
inactive: [1]

CC(=O)c1cc(C(C)(C)C)cc2c1CCC2(C)C
inactive: [1]
